# According to paper PMC2885539 (Archives of biochemistry and biophysics, 2010):
# “Also recorded” adds a separate entry of the source.
# How the values were obtained:
# [1] = intra-articular injection, ref [47]; cited from earlier work
# [2] = ref [17], [18]; cited from earlier work
# [3] = cited from earlier work
# [4] = vs native BSA, ref [21]–[23]; cited from earlier work
# [5] = Equilibrium uptake / competitive binding in adult bovine cartilage; settings: labeled vs unlabeled Pf-pep
# [6] = Calculated diffusion times and temperature effect
# Solute properties = type: physicochemical; settings: known charge of the trivalent peptide
# [7] = Net charge estimated by fitting Donnan equilibrium theory to uptake data; type: physicochemical, bovine; settings: average of individual explants, mean ± SD, n = 68
# Outline: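 Bovine cartilage disks (3-mm, L1/L2) equilibrated 48 h at 4°C in PBS with 0.1% BSA, 0.01% NaN₃ and protease inhibitors containing ¹²⁵I-labelled peptide. Disk and bath counted by gamma counter. Uptake ratio: tissue concentration per water weight over bath concentration. sGAG measured by DMMB after proteinase-K digestion. Z is the exponent of a power-law relating peptide uptake to Na⁺ partitioning calculated from each specimen's GAG density.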
molecule,measurement,setting,value
O=C(O)c1ccccc1O [salicylate],clearance time from synovial fluid,[1],1 to 5 h
insulin-like growth factor-1 [IGF-1],binding to IGFBPs in cartilage ECM,[2],binds to specific IGF binding proteins (IGFBPs)
CN(C)c1ccc2c(-c3ccccc3C(=O)[O-])c3ccc(N(C)C)cc3[o+]c2c1 [tetramethylrhodamine],effect of static compression on diffusivity,"[3]; TMR, ref [49], [50]",reduced the diffusivities
cationized bovine serum albumin (BSA): cationized bovine serum albumin,uptake and retention in murine cartilage,[4],increased uptake and prolonged retention via binding within murine cartilage compared to native BSA
OC[C@H]1OC(O)[C@H](O)[C@@H](O)[C@@H]1O (stereo partly drawn) [glucose],variation of diffusivity with tissue depth,[3]; ref [42],did not vary significantly with tissue depth
O=C(O)Cc1ccccc1Nc1c(Cl)cccc1Cl [diclofenac],clearance time from synovial fluid,[1],1 to 5 h
Arg-Tyr-Lys-Arg-Thr [Pf-pep],binding to sites within cartilage,[5],negligible binding; also recorded: little or no binding of Pf-pep to sites within the tissue; also recorded: did not show measurable binding to the negatively charged GAG chains in cartilage
same,characteristic time lag L^2/6D,"[6]; L = 1 mm, D ~1×10^−6 cm^2/s",~ 27 min
same,factor of increase of diffusion coefficient at 37°C,"[6]; Stokes-Einstein relation, from room temperature to 37°C",~ 1.4
same,diffusion time constant δ^2/(π^2D),"[6]; δ = 400 μm, D ~1×10^−6 cm^2/s",~ 2.7 min
same,known net charge,Solute properties,+3
same,average net charge Z,[7],+3.07 ± 0.74
